Experimental data gathered from unrelated publications.
Palmitoyl-protein thioesterase 1: Palmitoyl-protein thioesterase 1 (Homo sapiens, UniProt P50897)
Transmembrane protease serine 6: Transmembrane protease serine 6 (Homo sapiens, UniProt Q8IU80)

O=C([O-])CCCCCCCNC(=O)c1ccccc1O.[Na+]
inhibition (Palmitoyl-protein thioesterase 1; enzyme activity, inhibitor; 125 µM): 9.21%

N=C(N)NCCC[C@H](NC(=O)C1(NC(=O)[C@H](Cc2cscn2)NC(=O)CCc2ccccc2)CC1)C(=O)c1nc2ccccc2s1
remaining activity (Transmembrane protease serine 6; enzyme activity, inhibitor; 0.1 µM): 60%

COc1cc(-c2cncc3c2CN(C)Cc2cc(N4CCNCC4)ccc2-3)cc(OC)c1OC
remaining activity (Muscle, skeletal receptor tyrosine-protein kinase (MUSK, Homo sapiens, UniProt O15146); enzyme activity, inhibitor; 1 µM): 113%

N=C(N)NCCC[C@H](NC(=O)[C@H](CC1CCCCC1)NC(=O)[C@H](Cc1cscn1)NC(=O)CCc1ccccc1)C(=O)c1nc2ccccc2s1
remaining activity (Transmembrane protease serine 6; enzyme activity, inhibitor; 0.1 µM): 6%

CNc1ncc2c(/C=C/C(=O)N3CCC(OC)CC3)nn(Cc3cccc(C(F)(F)F)c3)c2n1
remaining activity (Epidermal growth factor receptor (EGFR, Homo sapiens, UniProt P00533); enzyme activity, inhibitor, radiometric; 1 µM): 108%

Cc1cc([C@@H](C)Nc2ccccc2C(=O)O)c2nc(N3CCC(F)(F)CC3)c(C#N)c(=O)n2c1
remaining binding (SRSF protein kinase 3 (SRPK3, Homo sapiens, UniProt Q9UPE1); binding, competition with immobilised ligand; 10 µM): 96%

CC(C)C[C@@H](C(=O)N[C@H](C(=O)OC1CCCC1)c1ccccc1)[C@H](O)C(=O)NO
inhibition (Palmitoyl-protein thioesterase 1; enzyme activity, inhibitor; 625 µM): 8.02%

N=C(N)NCCC[C@H](NC(=O)[C@H](CC12CC3CC(CC(C3)C1)C2)NC(=O)[C@H](Cc1cscn1)NC(=O)CCc1ccccc1)C(=O)c1nc2ccccc2s1
remaining activity (Transmembrane protease serine 6; enzyme activity, inhibitor; 0.1 µM): 95%

C=CC(=O)N1CCC(COCC(=O)N2CCN(c3nc(-c4cnc(N)nc4C(F)F)nc(N4CCOC[C@@H]4C)n3)CC2)CC1
remaining binding (Ribosomal protein S6 kinase alpha-2, C-terminal kinase domain (RPS6KA2, Homo sapiens, UniProt Q15349); binding, competition with immobilised ligand; 1 µM): 90%
